Test results as given in ChEMBL document CHEMBL3352559, “Synthesis and pharmacological investigation of aralkyl diamine derivatives as potential triple reuptake inhibitors” (Eur J Med Chem, 2014).

Columns and labels:
[1] = Acute toxicity in KM mouse assessed as survival at 150 mg/kg, po up to 14 days (reference value: 100%); type: organism-based; set-up: dose 150 mg/kg, route oral; conditions: in vivo
[2] = AUC (0 to infinity) in Sprague-Dawley rat at 0.5 mg/kg, iv; type: ADME, organism-based; set-up: time infinity, dose 0.5 mg/kg, route intravenous; conditions: plasma
How it was run: (§1)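 Male SD rats, fasted overnight until 6 h post-dose. PO group received single 2 mg/kg with heparinized blood sampled at 5, 15, 30 min, 1, 2, 4, 8, 24 h. IV group received single 0.5 mg/kg via femoral vein with sampling at 5, 15, 30 min, 1, 2, 4 h. Plasma stored at -40 °C, quantified by LC/MS/MS; 24 rats per group.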

[3] = target: Adenosine receptor A3 (Homo sapiens) (UniProt P0DMS8); assay: Displacement of [3H]ABMECA from human adenosine A3 receptor at 10 uM relative to control
Chain of Adenosine receptor A3 (Homo sapiens) (P0DMS8 whole entry): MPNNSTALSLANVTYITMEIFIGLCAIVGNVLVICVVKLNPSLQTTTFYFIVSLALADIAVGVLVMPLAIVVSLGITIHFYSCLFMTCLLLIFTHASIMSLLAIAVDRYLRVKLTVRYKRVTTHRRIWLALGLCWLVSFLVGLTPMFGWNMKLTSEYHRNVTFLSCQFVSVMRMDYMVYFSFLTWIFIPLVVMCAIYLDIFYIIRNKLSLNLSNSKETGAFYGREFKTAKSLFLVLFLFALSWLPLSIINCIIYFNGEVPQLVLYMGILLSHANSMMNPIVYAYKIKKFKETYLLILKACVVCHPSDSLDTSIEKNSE
How it was run: (§2)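 Outsourced CNS panel of 55 receptor binding assays run by Cerep. Compound tested at 10 μM, the default primary-binding concentration, with inhibition expressed relative to control. Inhibition above 50% taken as a significant effect.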

[4] = Oral bioavailability in Sprague-Dawley rat at 2 mg/kg; type: ADME, organism-based; conditions: in vivo
[5] = system: Salmonella typhimurium; assay: Mutagenic activity in Salmonella typhimurium TA98 assessed as number of reversion mutation at 1000 ug/plate; type: toxicity, organism-based; conditions: salmonella enterica subsp. enterica serovar typhimurium
How it was run: (§3)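 Ames reversion test in Salmonella typhimurium TA98 and TA100, with and without rat liver S9 metabolic activation. Compound was dissolved in DMSO and added at 3–5000 μg/plate. Each dose, vehicle and positive control was plated in triplicate, and revertant colonies were counted.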

[6] = target: Mu-type opioid receptor (Homo sapiens) (UniProt P35372); assay: Displacement of […] from human mu opioid receptor at 10 uM relative to control; how it was run: as §2
Chain of Mu-type opioid receptor (Homo sapiens) (P35372 whole entry): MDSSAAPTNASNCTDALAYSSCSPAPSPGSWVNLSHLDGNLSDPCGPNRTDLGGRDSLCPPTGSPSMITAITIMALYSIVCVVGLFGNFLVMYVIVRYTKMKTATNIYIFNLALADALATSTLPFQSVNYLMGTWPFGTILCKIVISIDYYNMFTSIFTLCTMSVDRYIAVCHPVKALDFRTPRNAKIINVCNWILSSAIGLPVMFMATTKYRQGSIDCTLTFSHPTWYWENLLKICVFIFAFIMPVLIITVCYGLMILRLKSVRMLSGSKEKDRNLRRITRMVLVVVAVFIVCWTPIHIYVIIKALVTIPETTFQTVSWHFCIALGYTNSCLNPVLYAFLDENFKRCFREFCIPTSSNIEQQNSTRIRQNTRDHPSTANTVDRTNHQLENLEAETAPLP

[7] = target: Melatonin receptor type 1A (Homo sapiens) (UniProt P48039); assay: Displacement of 2-[125I]iodomelatonin from human melatonin MT1 receptor at 10 uM relative to control; how it was run: as §2
Chain of Melatonin receptor type 1A (Homo sapiens) (P48039 whole entry): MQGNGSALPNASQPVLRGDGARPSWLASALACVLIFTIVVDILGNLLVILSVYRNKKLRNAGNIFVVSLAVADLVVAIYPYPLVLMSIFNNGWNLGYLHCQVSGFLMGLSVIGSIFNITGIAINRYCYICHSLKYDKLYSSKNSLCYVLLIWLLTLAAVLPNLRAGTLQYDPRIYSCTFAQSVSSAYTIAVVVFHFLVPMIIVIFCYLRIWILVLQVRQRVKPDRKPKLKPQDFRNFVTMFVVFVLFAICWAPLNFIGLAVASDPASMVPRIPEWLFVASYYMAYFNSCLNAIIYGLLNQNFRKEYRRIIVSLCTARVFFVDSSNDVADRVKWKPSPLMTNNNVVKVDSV

[8] = system: Salmonella typhimurium; assay: Mutagenic activity in Salmonella typhimurium TA98 assessed as number of reversion mutation at 5000 ug/plate; type: toxicity, organism-based; conditions: salmonella enterica subsp. enterica serovar typhimurium; how it was run: as §3
[9] = Cmax in Sprague-Dawley rat at 0.5 mg/kg, iv; type: ADME, organism-based; set-up: dose 0.5 mg/kg, route intravenous; conditions: in vivo; how it was run: as §1
[10] = Drug uptake in Sprague-Dawley rat plasma at 0.5 mg/kg iv after 0.08 hrs; type: ADME, organism-based; set-up: dose 0.5 mg/kg, route intravenous
How it was run: (§4)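 Male SD rats, fasted overnight until 6 h post-dose; single 0.5 mg/kg femoral-vein injection; blood drawn into heparin at 5, 15, 30 min, 1, 2 and 4 h; plasma stored at -40 °C; drug levels by LC/MS/MS; noncompartmental parameters.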

[11] = target: Histamine H2 receptor (Homo sapiens) (UniProt P25021); assay: Displacement of [125I]APT from human histamine H2 receptor at 10 uM relative to control; how it was run: as §2
Chain of Histamine H2 receptor (Homo sapiens) (P25021 whole entry): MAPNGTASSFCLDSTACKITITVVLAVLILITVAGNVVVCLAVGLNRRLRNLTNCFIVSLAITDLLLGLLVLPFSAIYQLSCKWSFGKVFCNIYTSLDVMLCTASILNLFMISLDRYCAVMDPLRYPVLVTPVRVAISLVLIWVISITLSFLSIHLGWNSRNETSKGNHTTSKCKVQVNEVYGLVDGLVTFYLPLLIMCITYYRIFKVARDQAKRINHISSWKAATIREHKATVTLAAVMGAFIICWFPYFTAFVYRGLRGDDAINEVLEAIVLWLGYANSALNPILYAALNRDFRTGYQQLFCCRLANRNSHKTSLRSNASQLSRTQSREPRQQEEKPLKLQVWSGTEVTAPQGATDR

[12] = target: Prostaglandin E2 receptor EP4 subtype (Homo sapiens) (UniProt P35408); assay: Displacement of [3H]PGE2 from human EP4 receptor at 10 uM relative to control; how it was run: as §2
Chain of Prostaglandin E2 receptor EP4 subtype (Homo sapiens) (P35408 whole entry): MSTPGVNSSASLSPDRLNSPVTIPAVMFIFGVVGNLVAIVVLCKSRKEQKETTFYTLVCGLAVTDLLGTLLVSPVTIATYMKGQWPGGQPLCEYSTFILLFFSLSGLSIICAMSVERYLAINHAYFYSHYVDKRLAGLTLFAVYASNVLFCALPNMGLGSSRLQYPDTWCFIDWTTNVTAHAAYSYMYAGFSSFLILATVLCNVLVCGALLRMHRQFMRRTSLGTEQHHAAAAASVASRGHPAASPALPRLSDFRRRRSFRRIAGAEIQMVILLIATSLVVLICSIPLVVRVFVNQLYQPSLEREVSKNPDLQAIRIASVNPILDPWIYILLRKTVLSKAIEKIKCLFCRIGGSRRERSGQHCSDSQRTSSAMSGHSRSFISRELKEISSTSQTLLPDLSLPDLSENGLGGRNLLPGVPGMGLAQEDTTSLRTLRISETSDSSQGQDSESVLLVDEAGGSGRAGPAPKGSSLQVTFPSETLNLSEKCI

[13] = Apparent oral clearance in Sprague-Dawley rat at 2 mg/kg, po; type: ADME, organism-based; set-up: dose 2 mg/kg, route oral; conditions: in vivo; how it was run: as §1
[14] = target: Type-1 angiotensin II receptor (Homo sapiens) (UniProt P30556); assay: Displacement of [125I][Sar1,Ile8]-ATII from human angiotensin AT1 receptor at 10 uM relative to control; how it was run: as §2
Chain of Type-1 angiotensin II receptor (Homo sapiens) (P30556 whole entry): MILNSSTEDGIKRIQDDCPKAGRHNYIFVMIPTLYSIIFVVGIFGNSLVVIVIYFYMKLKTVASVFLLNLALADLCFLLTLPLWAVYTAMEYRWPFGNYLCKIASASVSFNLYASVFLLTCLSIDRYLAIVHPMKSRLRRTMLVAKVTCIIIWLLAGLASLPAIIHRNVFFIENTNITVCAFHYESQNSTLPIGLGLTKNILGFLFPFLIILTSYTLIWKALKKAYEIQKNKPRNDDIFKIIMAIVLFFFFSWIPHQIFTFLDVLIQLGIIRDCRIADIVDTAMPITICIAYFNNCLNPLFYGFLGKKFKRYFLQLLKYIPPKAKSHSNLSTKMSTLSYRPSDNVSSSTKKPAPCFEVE

[15] = Cmax in Sprague-Dawley rat at 2 mg/kg, po; type: ADME, organism-based; set-up: dose 2 mg/kg, route oral; conditions: in vivo; how it was run: as §1
[16] = Apparent volume of distribution during terminal phase in Sprague-Dawley rat at 2 mg/kg, po; type: ADME, organism-based; set-up: dose 2 mg/kg, route oral; conditions: in vivo, read-out: Vz/F; how it was run: as §1
[17] = Drug uptake in Sprague-Dawley rat brain at 0.5 mg/kg ip after 2 hrs
[18] = system: Salmonella typhimurium; assay: Mutagenic activity in Salmonella typhimurium TA98 assessed as number of reversion mutation at 300 ug/plate; type: toxicity, organism-based; conditions: salmonella enterica subsp. enterica serovar typhimurium; how it was run: as §3
[19] = Mean residence time in Sprague-Dawley rat at 2 mg/kg, po; type: ADME, organism-based; set-up: dose 2 mg/kg, route oral; conditions: in vivo
[20] = target: C-X-C chemokine receptor type 2 (Homo sapiens) (UniProt P25025); assay: Displacement of [125I]IL-8 from CXCR2 receptor (unknown origin) at 10 uM relative to control; how it was run: as §2
Chain of C-X-C chemokine receptor type 2 (Homo sapiens) (P25025 whole entry): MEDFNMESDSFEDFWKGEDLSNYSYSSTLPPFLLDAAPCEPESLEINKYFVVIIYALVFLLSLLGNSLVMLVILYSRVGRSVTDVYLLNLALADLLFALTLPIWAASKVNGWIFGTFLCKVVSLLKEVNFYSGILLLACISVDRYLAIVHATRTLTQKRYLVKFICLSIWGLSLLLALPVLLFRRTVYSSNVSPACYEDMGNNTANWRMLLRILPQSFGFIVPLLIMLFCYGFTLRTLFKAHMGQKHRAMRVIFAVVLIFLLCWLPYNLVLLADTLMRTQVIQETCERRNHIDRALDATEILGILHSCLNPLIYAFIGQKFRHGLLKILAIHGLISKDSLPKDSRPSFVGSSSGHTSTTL

[21] = system: Rattus norvegicus; assay: Antidepressant activity in rat assessed as reduction in immobility time at 20 mg/kg, po by forced swimming test relative to control; type: functional
How it was run: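 Male rats dosed orally at 5, 10 or 20 mg/kg alongside vehicle and venlafaxine 30 mg/kg PO groups. 1 h post-dose, each rat placed in a glass cylinder (40 cm × 18 cm) holding 15 cm of 25 ± 1 °C water. Immobility time recorded over a 6 min trial; significant main effects followed by post hoc Fisher's test.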

[22] = target: 5-hydroxytryptamine receptor 2A (Homo sapiens) (UniProt P28223); assay: Displacement of [3H]ketanserin from human 5-HT2A receptor at 10 uM relative to control
Chain of 5-hydroxytryptamine receptor 2A (Homo sapiens) (P28223 whole entry): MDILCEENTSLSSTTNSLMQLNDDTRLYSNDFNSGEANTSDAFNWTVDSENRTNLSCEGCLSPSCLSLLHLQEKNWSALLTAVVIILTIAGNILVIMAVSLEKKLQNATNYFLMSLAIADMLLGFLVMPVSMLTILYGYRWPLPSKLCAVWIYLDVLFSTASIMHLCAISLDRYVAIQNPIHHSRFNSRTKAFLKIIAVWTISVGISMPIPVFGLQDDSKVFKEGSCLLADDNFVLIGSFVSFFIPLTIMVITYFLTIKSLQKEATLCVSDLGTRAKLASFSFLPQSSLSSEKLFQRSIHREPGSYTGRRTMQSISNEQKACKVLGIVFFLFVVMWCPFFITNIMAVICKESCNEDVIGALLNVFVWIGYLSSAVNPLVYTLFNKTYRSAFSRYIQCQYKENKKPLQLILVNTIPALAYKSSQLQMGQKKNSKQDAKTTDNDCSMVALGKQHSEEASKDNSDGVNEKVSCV
How it was run: (§5)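 Outsourced CNS receptor panel (55 binding assays); compound tested at 10 μM in primary radioligand binding; specific binding inhibition expressed relative to control, with >50% inhibition taken as a significant effect.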

[23] = target: Somatostatin receptor (Homo sapiens) (UniProt P35346+P30874+P31391+P30872+P32745); assay: Displacement of [125ITyr11- somatostatin-14 from sst receptor (unknown origin) at 10 uM relative to control; type: protein assay; how it was run: as §2
[24] = target: Beta-1 adrenergic receptor (Homo sapiens) (UniProt P08588); assay: Displacement of [3H]CGP-12177 from human beta1-adrenergic receptor at 10 uM relative to control; how it was run: as §2
Chain of Beta-1 adrenergic receptor (Homo sapiens) (P08588 whole entry, looked up): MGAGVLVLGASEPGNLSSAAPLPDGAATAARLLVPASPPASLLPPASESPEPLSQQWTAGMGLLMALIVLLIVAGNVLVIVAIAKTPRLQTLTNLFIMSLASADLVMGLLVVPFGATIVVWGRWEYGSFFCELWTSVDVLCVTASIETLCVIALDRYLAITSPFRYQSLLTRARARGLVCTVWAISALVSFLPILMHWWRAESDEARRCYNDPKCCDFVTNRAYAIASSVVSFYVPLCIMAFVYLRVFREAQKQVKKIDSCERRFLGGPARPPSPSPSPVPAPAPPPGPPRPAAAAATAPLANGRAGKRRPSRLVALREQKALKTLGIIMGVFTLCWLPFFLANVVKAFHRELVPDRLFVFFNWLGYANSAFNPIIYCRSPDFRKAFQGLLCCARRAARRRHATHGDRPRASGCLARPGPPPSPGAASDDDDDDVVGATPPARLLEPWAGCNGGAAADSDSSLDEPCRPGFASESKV

[25] = target: 5-hydroxytryptamine receptor 3A (Homo sapiens) (UniProt P46098); assay: Inhibition of human 5HT3 at 10 uM by […] binding assay relative to control; how it was run: as §5
Chain of 5-hydroxytryptamine receptor 3A (Homo sapiens) (P46098 whole entry): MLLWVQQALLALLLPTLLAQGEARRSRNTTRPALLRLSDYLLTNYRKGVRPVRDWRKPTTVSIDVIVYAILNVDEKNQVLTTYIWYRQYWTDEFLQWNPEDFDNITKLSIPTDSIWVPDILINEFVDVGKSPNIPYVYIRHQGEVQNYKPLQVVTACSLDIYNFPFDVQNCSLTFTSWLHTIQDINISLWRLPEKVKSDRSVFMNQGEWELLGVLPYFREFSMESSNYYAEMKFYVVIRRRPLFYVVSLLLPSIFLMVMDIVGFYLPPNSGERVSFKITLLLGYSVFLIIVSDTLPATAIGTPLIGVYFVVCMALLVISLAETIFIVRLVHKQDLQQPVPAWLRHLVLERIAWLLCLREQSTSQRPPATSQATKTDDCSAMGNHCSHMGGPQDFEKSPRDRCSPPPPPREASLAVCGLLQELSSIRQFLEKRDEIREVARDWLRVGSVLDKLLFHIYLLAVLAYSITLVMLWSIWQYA

[26] = Drug uptake in Sprague-Dawley rat brain at 0.5 mg/kg iv after 4 hrs; type: ADME, organism-based; set-up: dose 0.5 mg/kg, route intravenous; conditions: read-out: Drug uptake
[27] = Drug uptake in Sprague-Dawley rat plasma at 0.5 mg/kg iv after 4 hrs; type: ADME, organism-based; set-up: dose 0.5 mg/kg, route intravenous; how it was run: as §4
[28] = Ratio of drug level in Sprague-Dawley rat brain to plasma at 0.5 mg/kg iv after 0.25 hrs; type: ADME, organism-based; set-up: dose 0.5 mg/kg, route intravenous; conditions: read-out: BPR
[29] = Acute toxicity in KM mouse assessed as survival at 900 mg/kg, po up to 14 days (reference value: 100%); type: organism-based; set-up: dose 900 mg/kg, route oral; conditions: in vivo
[30] = AUC (0 to infinity) in Sprague-Dawley rat at 2 mg/kg, po; type: ADME, organism-based; set-up: dose 2 mg/kg, route oral, time infinity; conditions: plasma; how it was run: as §1
[31] = target: Histamine H1 receptor (Homo sapiens) (UniProt P35367); assay: Displacement of [3H]Pyrilamine from human histamine H1 receptor at 10 uM relative to control; how it was run: as §2
Chain of Histamine H1 receptor (Homo sapiens) (P35367 whole entry): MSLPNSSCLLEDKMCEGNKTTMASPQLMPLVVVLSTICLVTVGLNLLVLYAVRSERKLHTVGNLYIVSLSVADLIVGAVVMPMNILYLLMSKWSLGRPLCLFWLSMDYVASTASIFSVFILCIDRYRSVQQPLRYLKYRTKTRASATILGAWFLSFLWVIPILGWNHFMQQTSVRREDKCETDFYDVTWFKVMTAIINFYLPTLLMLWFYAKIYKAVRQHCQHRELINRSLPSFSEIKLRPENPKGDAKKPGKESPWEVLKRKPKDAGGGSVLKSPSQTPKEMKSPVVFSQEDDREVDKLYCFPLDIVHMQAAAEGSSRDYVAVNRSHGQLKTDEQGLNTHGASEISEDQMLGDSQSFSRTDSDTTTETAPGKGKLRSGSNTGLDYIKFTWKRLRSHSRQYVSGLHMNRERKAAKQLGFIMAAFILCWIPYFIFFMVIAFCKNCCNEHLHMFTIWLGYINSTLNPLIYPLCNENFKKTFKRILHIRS

[32] = target: Substance-K receptor (Homo sapiens) (UniProt P21452); assay: Displacement of [125I]NKA from human NK2 receptor at 10 uM relative to control; how it was run: as §2
Chain of Substance-K receptor (Homo sapiens) (P21452 whole entry): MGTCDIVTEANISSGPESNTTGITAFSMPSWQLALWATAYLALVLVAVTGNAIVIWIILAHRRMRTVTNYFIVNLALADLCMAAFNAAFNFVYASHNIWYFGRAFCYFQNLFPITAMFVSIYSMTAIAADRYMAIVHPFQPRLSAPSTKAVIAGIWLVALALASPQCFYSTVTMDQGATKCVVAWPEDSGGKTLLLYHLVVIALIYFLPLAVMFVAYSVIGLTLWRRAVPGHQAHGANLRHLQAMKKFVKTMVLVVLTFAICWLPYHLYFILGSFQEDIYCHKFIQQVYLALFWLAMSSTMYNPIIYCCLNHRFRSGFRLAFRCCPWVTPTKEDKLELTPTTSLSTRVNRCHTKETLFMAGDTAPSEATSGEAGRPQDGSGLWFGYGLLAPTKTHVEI

[33] = Ratio of drug level in Sprague-Dawley rat brain to plasma at 0.5 mg/kg iv after 0.08 hrs; type: ADME, organism-based; set-up: dose 0.5 mg/kg, route intravenous; conditions: read-out: BPR
[34] = target: L-type calcium channel, verapamil binding site (Homo sapiens, UniProt O60840+Q01668+Q13698+Q13936); assay: Inhibition of human L-type calcium channel verapamil binding site at 10 uM by [3H]D88 binding assay relative to control; how it was run: as §5
[35] = system: Salmonella typhimurium; assay: Mutagenic activity in Salmonella typhimurium TA98 assessed as number of reversion mutation at 30 ug/plate; type: toxicity, organism-based; conditions: salmonella enterica subsp. enterica serovar typhimurium; how it was run: as §3

CN(C)CCC(c1ccc(Cl)c(Cl)c1)N1CCOCC1 (stereo not given)
survival at 336 h [1]: 100%
AUC(0-inf) [2]: 83.7 ng·h/mL
inhibition [3]: 2.6%
bioavailability [4]: 19.4%
Activity [5]: 31
inhibition [6]: 39.7%
inhibition [7]: -7.1%
Activity [8]: 12
Cmax [9]: 48.5 ng/mL
concentration at 0.08 h [10]: 48.5 ng/mL
inhibition [11]: -8%
inhibition [12]: -1.2%
CL/F [13]: 417 mL/min/kg
inhibition [14]: -9.5%
Cmax [15]: 26.8 ng/mL
Vd/F [16]: 164 L/kg
concentration at 2 h [17]: 178 ng/mL
Activity [18]: 30
MRT [19]: 3.05 h
inhibition [20]: 9.3%
inhibition in vivo at 20 mg/kg [21]: 66%
inhibition [22]: 32.1%
inhibition [23]: 3.2%
inhibition [24]: 11%
inhibition [25]: -5.2%
concentration at 4 h [26]: 42.2 ng/mL
concentration at 4 h [27]: 3.7 ng/mL
Kp at 0.25 h [28]: 22
survival at 336 h [29]: 40%
AUC(0-inf) [30]: 80 ng·h/mL
inhibition [31]: 22.7%
inhibition [32]: -7%
Kp at 0.08 h [33]: 23.1
inhibition at 10 µM [34]: 41.8%
Activity [35]: 36
